Measurements from different studies.
Each line is one published result; the experiments were not run side by side. In brackets after ≈: the same amount, converted by molar mass.

SMILES	organism	assay	system	conditions	measurement	result
OC(Cn1cncn1)(Cn1cncn1)c1ccc(F)cc1F	Candida albicans	microbial growth, broth dilution	58288	48 h	MIC	8 µM
C/C(=N\NC(=O)/N=C(\C)c1c(O)c2ccccc2oc1=O)c1c(O)c2ccccc2oc1=O	Penicillium verrucosum	microbial growth, broth dilution	–	48 h	MIC	62.5 µg/mL
CC(=O)NC[C@H]1CN(c2ccc(N3CCOCC3)c(F)c2)C(=O)O1	Enterococcus faecium	microbial growth	–	clinical isolate	MIC90	2 µg/mL (≈ 5.93 µM)
O=c1[nH]c(CCl)nc2scc(-c3ccccc3F)c12	Trypanosoma brucei	parasite growth, ATP luminescence	–	48 h	EC50	800 nM
C/C(=N\C(=N)/N=C(\C)c1c(O)c2ccccc2oc1=O)c1c(O)c2ccccc2oc1=O	Penicillium verrucosum	microbial growth, broth dilution	–	48 h	MIC	125 µg/mL
FC(F)(F)c1cc(Nc2ncnc3ccc(-c4cccc(N5CCOCC5)c4)cc23)ccc1Cl	Trypanosoma brucei	parasite growth, SYBR Green	–	48 h	GI50	50 nM
C/C(=N\c1nc(N)nc(/N=C(\C)c2c(O)c3ccccc3oc2=O)n1)c1c(O)c2ccccc2oc1=O	Penicillium verrucosum	microbial growth, broth dilution	–	48 h	MIC	7.81 µg/mL
CC(=O)N1CCN(c2ccc(OCC3COC(Cn4ccnc4)(c4ccc(Cl)cc4Cl)O3)cc2)CC1 (stereo not drawn)	Candida albicans	microbial growth, broth dilution	56452	48 h	MIC	2 µM
C/C(=N\C(=O)/N=C(\C)c1c(O)c2ccccc2oc1=O)c1c(O)c2ccccc2oc1=O	Penicillium verrucosum	microbial growth, broth dilution	–	48 h	MIC	62.5 µg/mL
O=[N+]([O-])c1ccc(Nc2ncnc3ccc(-c4cccc(N5CCOCC5)c4)cc23)cc1C(F)(F)F	Trypanosoma brucei	parasite growth, SYBR Green	GAMBIENSE	–	GI50	13 nM
O=c1[nH]c(CCl)nc2scc(-c3ccc(F)cc3)c12	Trypanosoma brucei	parasite growth, ATP luminescence	–	48 h	EC50	1500 nM
CCOC(=O)c1cnc2c([N+](=O)[O-])cc(C(F)(F)F)cc2c1NCCc1ccccc1	Trypanosoma brucei	parasite growth, resazurin	–	72 h	EC50	> 10000 nM
O=c1[nH]c(CCl)nc2scc(-c3ccc(C(F)(F)F)cc3)c12	Trypanosoma brucei	parasite growth, ATP luminescence	–	48 h	EC50	2500 nM
CC(=O)N1CCN(c2ccc(OCC3COC(Cn4ccnc4)(c4ccc(Cl)cc4Cl)O3)cc2)CC1 (stereo not drawn)	Penicillium verrucosum	microbial growth, broth dilution	–	48 h	MIC	3.9 µg/mL
c1cc(-c2ccc3ncnc(Nc4ncco4)c3c2)cc(N2C[C@H]3C[C@@H]2CO3)c1	Trypanosoma brucei	parasite growth, SYBR Green	–	48 h	GI50	2100 nM
CC[C@H]1OC(=O)[C@H](C)[C@@H](O[C@H]2C[C@@](C)(OC)[C@@H](O)[C@H](C)O2)[C@H](C)[C@@H](O[C@@H]2O[C@H](C)C[C@H](N(C)C)[C@H]2O)[C@](C)(O)C[C@@H](C)/C(=N\OCOCCOC)[C@H](C)[C@@H](O)[C@]1(C)O	Enterococcus faecium	microbial growth	–	clinical isolate	MIC90	> 128 µg/mL
c1cc(-c2ccc3ncnc(Nc4ncco4)c3c2)nc(N2CCOCC2)c1	Trypanosoma brucei	parasite growth, SYBR Green	–	48 h	GI50	190 nM
Cc1c2c(nn1C)CSCc1cc(n(C)n1)CSc1cc(c3ccccc3c1)OCCCc1c(C(=O)O)n(C)c3c-2c(Cl)ccc13	Enterococcus faecium	microbial growth, broth dilution	–	clinical isolate	MIC50	12.5 µM
CCOC(=O)c1cnc2c([N+](=O)[O-])cc(C(F)(F)F)cc2c1NCCCN1CCOCC1	Trypanosoma brucei	parasite growth, resazurin	–	72 h	EC50	> 10000 nM
c1cc(-c2ccc3ncnc(Nc4ncco4)c3c2)nc(N2CCOCC2)n1	Trypanosoma brucei	parasite growth, SYBR Green	–	48 h	GI50	230 nM
O=c1[nH]c(CCl)nc2scc(-c3cccc(F)c3)c12	Trypanosoma brucei	parasite growth, ATP luminescence	–	24 h	EC50	1300 nM
c1cc(-c2ccc3ncnc(NC4CCOCC4)c3c2)cc(N2CCOCC2)c1	Trypanosoma brucei	parasite growth, SYBR Green	–	48 h	GI50	3000 nM
CC1(C)S[C@@H]2[C@H](NC(=O)[C@H](N)c3ccccc3)C(=O)N2[C@H]1C(=O)O	Enterococcus faecium	microbial growth	–	clinical isolate	MIC50	128 µg/mL
Clc1cccc(Nc2ncnc3ccc(-c4cccc(N5CCOCC5)c4)cc23)c1	Trypanosoma brucei	parasite growth, SYBR Green	–	48 h	GI50	380 nM
C[C@@H]1[C@H](O)[C@@H](C)/C=C/C=C/C=C/C=C/C=C/C=C/C=C/[C@H](O[C@@H]2O[C@H](C)[C@@H](O)[C@H](N)[C@@H]2O)C[C@@H]2O[C@](O)(C[C@@H](O)C[C@@H](O)[C@H](O)CC[C@@H](O)C[C@@H](O)CC(=O)O[C@H]1C)C[C@H](O)[C@H]2C(=O)O	Candida albicans	microbial growth, broth dilution	CGMCC2	48 h	MIC	< 0.25 µM
C[C@@H]1[C@H](O)[C@@H](C)/C=C/C=C/C=C/C=C/C=C/C=C/C=C/[C@H](O[C@@H]2O[C@H](C)[C@@H](O)[C@H](N)[C@@H]2O)C[C@@H]2O[C@](O)(C[C@@H](O)C[C@@H](O)[C@H](O)CC[C@@H](O)C[C@@H](O)CC(=O)O[C@H]1C)C[C@H](O)[C@H]2C(=O)O	Candida albicans	microbial growth, well diffusion	–	20 µg/mL	inhibition zone	4 mm
CN1CCN(c2cccc(-c3ccc4ncnc(Nc5ccc(Cl)c(Cl)c5)c4c3)c2)CC1	Trypanosoma brucei	parasite growth, SYBR Green	–	48 h	GI50	290 nM
